Xi reactivation: X-chromosome reactivation activator; activation, % at 7.58 µM; XiGFP mouse fibroblasts, % GFP-positive cells imaging, 3 d; cells co-treated with 5-aza-dC sensitizer; scaled so ellipticine positive control = 100%; hit rate 0.055% among 360,000;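 active = mean normalized replicate activation at least 10% and every replicate at or above 10%; inconclusive = only one of the two criteria met; inactive = mean below 10% and not all replicates reach 10%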
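Schedule: 3 d treatment, 15 min room-temperature fixation; system: 68-5-11 XiGFP fibroblast line; buffer or medium: DMEM plus 5-aza-dC sensitizer; control set: ellipticine 6 µM positive control; compound: one concentration, pinned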
PglD DTNB: blocks C. jejuni PglD acetyltransferase activity | purified PglD enzyme, DTNB colorimetric CoA detection | hit rate 0.098% among 360,000 | inhibition, % at 12.5 µM; in the data active = inhibition above about 16%, passing the limit was not always enough; inconclusive = no clear call, values can overlap the other calls
E-selectin induc: E-selectin induction on HUVECs. AID 686992. HUVEC E-selectin immunofluorescence imaging; normalized: neutral wells 0, TNF-alpha wells 100. P16581. activation, % at 7.58 µM. hit rate 0.37% among 260,000;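 active = mean E-selectin-positive cell signal at least 10% of the positive control, reached in at least 60% of replicates, without over 20% cell loss; inconclusive = no rule given, readout overlaps actives, possibly toxicity-flagged; inactive = the rest, including those meeting only one limit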
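material = human umbilical vein endothelial cells (HUVEC), E-selectin induction | quantity = 3,000 cells/well | medium = EGM-2 growth medium on 0.1% gelatin-coated wells | technique = immunofluorescence imaging | read-out basis = % PE-positive cells | control set = TNF-alpha positive control, DMSO neutral control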
Statin myotox sup: protects C2C12 myotubes from simvastatin toxicity; ATP luminescence, 48 h; scaled: DMSO 0, geranylgeraniol control 100; rescue of ATP level, % at 7.49 µM; hit rate 0.78% among 330,000; AID 602340;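 active = mean ATP rescue above about 67%, or every replicate alone reaching that limit, limit read from the data, passing the limit was not always enough; inconclusive = no clear call, values can overlap the other calls; inactive = mean under the limit and some replicate under it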;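 note: myotubes were challenged with 10 µM simvastatin during compound exposure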
DENV2 CPE: inhibitors of DENV2 cytopathic effect. DENV2-infected cells, cytopathic effect rescue, plate reader. CPE inhibition, % at 9.99 µM. hit rate 1.7% among 350,000; in the data active = CPE inhibition above about 20%, passing the limit was not always enough; inconclusive = no clear call, values can overlap the other calls; tested in BHK-21 cells
FGF22 binding: shifts melting point of recombinant human FGF22; Q9HCT0; recombinant FGF22 thermal shift, SYPRO orange fluorescence; percent of sucrose octasulfate shift, DMSO zero; activity (Tm shift, normalised), % at 9.99 µM; hit rate 1.5% among 340,000;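 active = mean Tm shift, scaled 0 neutral to 100 positive control, at about 1.3% or above, every replicate too, limit read from the data; inconclusive = no clear call, values can overlap the other calls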
Target sequence (Q9HCT0 whole entry, looked up): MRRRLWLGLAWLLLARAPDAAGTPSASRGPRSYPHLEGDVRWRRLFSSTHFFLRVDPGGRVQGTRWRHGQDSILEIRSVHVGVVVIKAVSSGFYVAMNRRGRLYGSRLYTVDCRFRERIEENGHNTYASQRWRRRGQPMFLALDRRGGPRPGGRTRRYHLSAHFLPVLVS
A number is an active result; . = inactive; ? = inconclusive; / = not tested or not shown; ! = not active in a repeat. The list is not random: actives were taken first. Their share in the collection is about 3.3%.

SMILES	Xi reactivation	PglD DTNB	E-selectin induc	Statin myotox sup	DENV2 CPE	FGF22 binding
CCOC(=O)C1(CCOc2ccccc2)CCN(Cc2cccc(-n3cccn3)c2)CC1	.	.	.	.	.	.
C[C@@H]1CN([C@@H](C)CO)S(=O)(=O)c2ccc(C#Cc3ccccc3)cc2O[C@H]1CN(C)S(C)(=O)=O	.	.	.	.	27	.
Cc1c(NC(=O)COC(=O)C2(c3ccc(F)cc3)CCCC2)c(=O)n(-c2ccccc2)n1C	.	/	.	/	.	43.3
CC(=O)N1c2ccc(S(=O)(=O)NCCC(=O)NCCc3ccc(C)cc3)cc2CC1C (configuration not stated)	.	.	/	109	.	.
COCC(=O)Nc1ccc2c(c1)C(=O)N(C)C[C@H](OC)[C@@H](C)CN(Cc1cccnc1)[C@H](C)CO2	.	.	.	.	.	.
C[C@@H]1CN([C@@H](C)CO)C(=O)Cc2cc(NC(=O)c3ccncc3)ccc2O[C@@H]1CN(C)Cc1ccc(-c2ccccc2)cc1	.	.	.	.	.	/
C[C@@H]1CN([C@H](C)CO)C(=O)c2cccc(NS(=O)(=O)c3cn(C)cn3)c2O[C@@H]1CN(C)C(=O)Nc1ccc(F)cc1	.	.	.	.	.	.
C[C@@H]1CCCCO[C@@H](CN(C)Cc2ccc(C(=O)O)cc2)[C@H](C)CN([C@H](C)CO)C(=O)c2cc(NC(=O)c3ccccc3)ccc2O1	.	.	.	/	79	.
COCCNC(=O)C[C@H]1CC[C@@H]2[C@@H](COc3ccc(NC(=O)Nc4ccccc4)cc3C(=O)N2C)O1	.	.	.	.	.	.
COc1cccc(NC(=S)/C(=C(\[O-])c2cc(C)n(-c3ccccc3F)c2C)[n+]2ccc(N(C)C)cc2)c1	.	/	/	/	.	43.4
COc1ccc(-c2nc(CN3CCC(C(=O)N4CCOCC4)CC3)c(C)o2)c(OC)c1	.	.	/	.	44	.
C[C@@H]1CN([C@H](C)CO)C(=O)Cc2cc(NS(=O)(=O)c3cn(C)cn3)ccc2O[C@@H]1CN(C)Cc1ccncc1	.	.	/	.	?	.
O=C(Nc1ccccc1F)N[C@H]1C=C[C@H](CC(=O)N2CCCCC2)O[C@@H]1CO	.	.	.	.	?	.
COc1ccc(N2CCN(Cc3cc4c(cc3O)CCC4)CC2)cc1	/	.	/	.	/	/
CN1C(=O)c2cc(NC(=O)c3cccc(C(F)(F)F)c3)ccc2OC[C@@H]2O[C@H](CC(=O)NCCN3CCCC3)CC[C@@H]21	.	.	.	.	.	.
CN1[C@@H]2c3ccc(-c4ccccc4)c(=O)n3C[C@H]1[C@H](CO)[C@H]2C(=O)N1CCC(Cc2ccccc2)CC1	.	.	.	.	.	.
O=C(CC1C(=O)NCCN1C(=O)c1ccc([N+](=O)[O-])cc1)Nc1ccc(F)cc1 (configuration not stated)	.	.	/	100.7	.	.
O=C(NCC[C@H]1CC[C@@H](NC(=O)Nc2cc(F)ccc2F)[C@@H](CO)O1)Nc1ccc(F)cc1	.	.	.	.	.	.
O=C1CCCC/C=C\C[C@H](CC(=O)N(CCO)Cc2ccccc2)C(=O)NC[C@H](c2ccccc2)O1	.	.	.	.	130	.
O=C(C[C@@H]1C[C@H]2c3cc(NC(=O)c4ccc5c(c4)OCO5)ccc3O[C@H]2[C@@H](CO)O1)NCC1CC1	.	.	.	.	27	.
CC(C)(C)c1ccc(OCCC(=O)OCC(=O)NC2CCS(=O)(=O)C2)cc1 (configuration not stated)	.	/	.	/	.	43.2
COc1cccc(C(C)(O)c2nc(-c3ccc4ccccc4c3)cs2)c1 (configuration not stated)	.	.	.	.	.	.
CC(=O)c1cccc(N(C(=O)c2ccco2)C(C(=O)NC2CCCC2)c2ccc(N3CCOCC3)cc2)c1 (configuration not stated)	.	/	/	/	.	42.9
O=C(c1ccccn1)N1CC(=O)N2[C@H](C1)[C@H](c1ccc(C#CCc3ccccc3)cc1)[C@@H]2CO	.	/	.	/	54	/
COc1ccc2c3c([nH]c2c1)[C@H](CO)N(C(=O)NC(C)C)CC31CN(C(=O)c2cnccn2)C1	.	/	.	/	.	.
SMILES	Xi reactivation	PglD DTNB	E-selectin induc	Statin myotox sup	DENV2 CPE	FGF22 binding
O=C1NCCN/C1=C\C(=O)c1ccc(F)cc1	.	/	/	/	.	.
C=CCN1C(=O)[C@@]2(O[C@@H](CCn3cc([C@H](O)c4ccccc4)nn3)[C@H]([Si](C)(C)c3ccc(OC)cc3)[C@H]2C)c2cc(N3CCOC3=O)ccc21	/	.	/	/	42	.
O=C(C[C@H]1CC[C@@H]2[C@H](COC[C@H](O)CN2C(=O)Nc2ccc(F)cc2)O1)NC1Cc2ccccc2C1	.	.	.	.	.	.
CCOc1cc(/C=N\n2nnnc2N)ccc1O	.	.	.	.	.	.
C[C@H](O)C#Cc1ccc2c(c1)O[C@@H](CN(C)C(=O)CC1CC1)[C@H](C)CN([C@H](C)CO)S2(=O)=O	.	.	.	.	.	.
COc1ccc(S(=O)(=O)N2CCCCN3[C@H](C2)[C@H](c2ccc(C#CC4CC4)cc2)[C@@H]3CO)cc1	.	.	.	/	.	.
Cc1cccc(-c2ccc([C@@H]3[C@H](CO)N4C(=O)CN(C(=O)c5cnccn5)C[C@@H]34)cc2)c1	.	/	/	/	/	/
CCCNC(=O)N1CC2(C1)[C@H](c1ccccc1)[C@H](CO)N2C(=O)C1CCCCC1	.	/	.	/	65.1	.
O=S(=O)(c1ccccc1)N1CCCCN2[C@@H](CO)[C@H](c3ccc(-c4cncnc4)cc3)[C@@H]2C1	.	.	.	/	.	.
COCC#Cc1cnc2c(c1)C(=O)N([C@@H](C)CO)C[C@H](C)[C@H](CN(C)Cc1ccc3c(c1)OCO3)O2	.	.	.	.	.	.
COc1ccccc1OCCOc1ccccc1/C=N/n1cnnc1	/	.	/	.	/	/
Fc1ccc(-c2nc3ccc(Br)cn3c2Cc2ccccc2C(F)(F)F)cc1	.	.	.	.	.	.
COC(=O)c1[nH]c2ccc(C)cc2c1NC(=O)CN1CCN(Cc2ccccc2)CC1	/	.	/	.	/	/
COc1ccc(NC(=O)N(C)C[C@H]2Oc3c(NC(=O)CCCCCC(=O)Nc4ccccc4N)cccc3C(=O)N([C@@H](C)CO)C[C@@H]2C)cc1	.	/	.	/	30	.
Cc1noc(C)c1S(=O)(=O)N(C)C[C@H]1Oc2ccc(NC(=O)CCCCCC(=O)Nc3ccccc3N)cc2CC(=O)N([C@@H](C)CO)C[C@H]1C	.	/	.	/	.	.
Cc1[nH]nc2c1C(c1ccsc1)C(C#N)=C(N)O2 (configuration not stated)	/	.	/	141.5	/	/
COc1ccc2c3c([nH]c2c1)[C@H](CO)N(C(=O)CN1CCOCC1)CC31CN(Cc2ccccc2)C1	.	/	.	/	52	.
O=C(Cc1ccccc1)NC1CCN(C(=O)c2ccc([N+](=O)[O-])cc2)CC1	.	.	.	.	.	.
CCNc1nc(SC(C)C(=O)Nc2ccccc2)nc(N(C)C)n1 (configuration not stated)	.	.	.	.	.	43
Cc1cc(=O)oc2cc(OCC(=O)Nc3ccccc3C(N)=O)c(Cl)cc12	.	.	.	.	.	42.9
CC(C)OCCCn1c(=NC(=O)c2ccncc2)c(C#N)cc2c(=O)n3ccccc3nc21	/	.	/	.	/	/
COc1ccc(CCN(Cc2nc3ccccc3c(=O)[nH]2)C(=O)C2CC2)cc1	.	.	/	.	.	43
O=C(CNS(=O)(=O)N1CCOCC1)N/N=C/c1cccnc1	.	.	.	.	.	44
COc1ccc(C2/C(=C(/O)c3ccccc3)C(=O)C(=O)N2CCO)cc1 (configuration not stated)	/	.	/	87.2	/	/
